Laboratory results as given in ChEMBL document CHEMBL1129428 (J Med Chem, 1996).

What was measured:
[1] = Compound was tested for toxicity after intraperitoneal injection into mice by using neurotoxicity screen test after 2 hr; type: organism-based; conditions: mouse, in vivo, ip
Procedure, shortened: (§1)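 Quantitative intraperitoneal mouse testing in the MES, scPTZ or rotorod neurotoxicity screens at the peak time given for each compound (0.25–2 h). ED50 or TD50 reported in mg/kg with 95% CI and slope (SE).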

[2] = test system: Rattus norvegicus; assay: Compound was tested for anticonvulsant activity after Oral Administration into Rats by using MES screen test after 0.25h,dose 50 mg/kg; number of rats out of four which were protected; type: functional
Procedure, shortened: (§2)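 Rats received the compound orally. […] Rats were tested in the MES screen at 0.25, 0.5, 1, 2 and 4 h. Each value is the number of rats protected out of 4. The test followed NINDS procedures.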

[3] = Protection index = TD50/ED50; type: ADME; conditions: read-out: PI
[4] = test system: Rattus norvegicus; assay: Compound was tested for anticonvulsant activity after Oral Administration into Rats by using MES screen test after 2h,dose 50 mg/kg; number of rats out of four which were protected; type: functional; procedure, shortened: as §2
[5] = test system: Rattus norvegicus; assay: Compound was tested for anticonvulsant activity after Oral Administration into Rats by using MES screen test after 0.5h,dose 50 mg/kg; number of rats out of four which were protected; type: functional; procedure, shortened: as §2
[6] = test system: Mus musculus; assay: Anticonvulsant activity after intraperitoneal injection into mice measured in a maximal electroshock scree (MES) screen; type: functional
[7] = test system: Rattus norvegicus; assay: Compound was tested for anticonvulsant activity after Oral Administration into Rats by using MES screen test after 1h,dose 50 mg/kg; number of rats out of four which were protected; type: functional; procedure, shortened: as §2
[8] = test system: Rattus norvegicus; assay: Compound was tested for anticonvulsant activity after Oral Administration into rat by using MES screen test after 2 hr; type: functional
Procedure, shortened: (§3)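 Rats dosed orally, typically at 50 mg/kg first, then mostly 12.5 mg/kg (some compounds at 30 mg/kg), and tested by maximal electroshock. Four rats per compound, scored at 0.25, 0.5, 1, 2 and 4 h as the number of rats protected out of 4.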

[9] = test system: Mus musculus; assay: Anticonvulsant activity after intraperitoneal injection into mice by using MES screen test after 0.5 hr; type: functional
[10] = test system: Rattus norvegicus; assay: Compound was tested for anticonvulsant activity after Oral Administration into Rats by using MES screen test after 4h,dose 50 mg/kg; number of rats out of four which were protected; type: functional; procedure, shortened: as §2
[11] = test system: Mus musculus; assay: Compound was tested for anticonvulsant activity after intraperitoneal injection into mice by using scPTZ screen test after 1 hr; type: functional; conditions: ip; procedure, shortened: as §1
[12] = Compound was tested for toxicity after oral administration in rat by using neurotoxicity screen test after 0.25-24 hr; type: organism-based; conditions: in vivo
Procedure, shortened: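 Rat neurotoxicity after oral dosing, observed at 0.25, 0.5, 1, 2, 4, 6, 8 and 24 h (8 h omitted for one compound).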

[13] = test system: Mus musculus; assay: Compound was tested for anticonvulsant activity after intraperitoneal injection into mice by using MES screen test after 1 hr; type: functional; conditions: ip; procedure, shortened: as §1
[14] = test system: Rattus norvegicus; assay: Compound was tested for anticonvulsant activity after Oral Administration into Rats by using MES screen test after 2h,dose 12.5 mg/kg; number of rats out of four which were protected; type: functional; procedure, shortened: as §2
[15] = test system: Mus musculus; assay: Anticonvulsant activity after intraperitoneal injection into mice by using scPTZ screen after 0.5 hr; type: functional
[16] = test system: Rattus norvegicus; assay: Compound was tested for anticonvulsant activity after Oral Administration into rat by using MES screen test after 4 hr; type: functional; procedure, shortened: as §3
[17] = test system: Rattus norvegicus; assay: Compound was tested for anticonvulsant activity after Oral Administration into Rats by using MES screen test after 4h,dose 12.5 mg/kg; number of rats out of four which were protected; type: functional; procedure, shortened: as §2
[18] = test system: Rattus norvegicus; assay: Compound was tested for anticonvulsant activity after Oral Administration into Rats by using MES screen test after 0.25h,dose 12.5 mg/kg; No activity was demonstarted; type: functional, organism-based; parameters: dose 12.5 mg/kg; procedure, shortened: as §2
[19] = test system: Rattus norvegicus; assay: Compound was tested for anticonvulsant activity after Oral Administration into Rats by using MES screen test after 1h,dose 12.5 mg/kg; number of rats out of four which were protected; type: functional; procedure, shortened: as §2
[20] = test system: Rattus norvegicus; assay: Anticonvulsant activity after oral administration into rats; type: functional; parameters: concentration or dose not given beside the values
[21] = Partition coefficient (logP); type: physicochemical; conditions: octanol/water
Procedure, shortened: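 Partition between 1-octanol and buffer at pH 7.4, with solutions prepared in 1-octanol before buffer is added. Quantified by UV, using λmax and ε values measured in 1-octanol.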

[22] = Compound was tested for toxicity after intraperitoneal injection into mice by using neurotoxicity screen test after 1 hr; type: organism-based; conditions: mouse, in vivo, ip; procedure, shortened: as §1
[23] = test system: Mus musculus; assay: Compound was tested for toxicity after intraperitoneal injection into mice by using toxicity screen test after 4 hr; type: organism-based; conditions: in vivo, ip
Procedure, shortened: (§4)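 Mice injected intraperitoneally at 30, 100 and 300 mg/kg and examined 0.5 and 4 h afterwards. Each entry is the minimum dose giving activity (MES protection, scPTZ protection, or rotorod failure for neurotoxicity) in half or more of the mice. Activity is called absent if nothing occurs at 300 mg/kg.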

[24] = test system: Mus musculus; assay: Toxicity after intraperitoneal injection into mice by using toxicity screen test after 0.5 hr; type: organism-based; conditions: in vivo, ip; procedure, shortened: as §4
[25] = test system: Rattus norvegicus; assay: Compound was tested for anticonvulsant activity after Oral Administration into Rats by using MES screen test after 4h,dose 12.5 mg/kg; No activity was demonstarted; type: functional, organism-based; parameters: dose 12.5 mg/kg; procedure, shortened: as §2
[26] = test system: Rattus norvegicus; assay: Compound was tested for anticonvulsant activity after Oral Administration into Rats by using MES screen test after 0.25h,dose 30 mg/kg; No activity was demonstarted; type: functional, organism-based; parameters: dose 30 mg/kg; procedure, shortened: as §2
[27] = test system: Rattus norvegicus; assay: Compound was tested for anticonvulsant activity after Oral Administration into Rats by using MES screen test after 0.5h,dose 30 mg/kg; number of rats out of four which were protected; type: functional; procedure, shortened: as §2
[28] = test system: Rattus norvegicus; assay: Compound was tested for anticonvulsant activity after Oral Administration into Rats by using MES screen test after 1h,dose 30 mg/kg; number of rats out of four which were protected; type: functional; procedure, shortened: as §2
[29] = test system: Mus musculus; assay: Anticonvulsant activity after intraperitoneal injection into mice by using scPTZ screen test after 4 hr; type: functional
[30] = test system: Rattus norvegicus; assay: Compound was tested for anticonvulsant activity after Oral Administration into Rats by using MES screen test after 4h,dose 30 mg/kg; number of rats out of four which were protected; type: functional; procedure, shortened: as §2
[31] = test system: Rattus norvegicus; assay: Compound was tested for anticonvulsant activity after Oral Administration into Rats by using MES screen test after 2h,dose 30 mg/kg; number of rats out of four which were protected; type: functional; procedure, shortened: as §2
[32] = test system: Rattus norvegicus; assay: Compound was tested for anticonvulsant activity after Oral Administration into Rats by using MES screen test after 0.5h,dose 12.5 mg/kg; No activity was demonstarted; type: functional, organism-based; parameters: dose 12.5 mg/kg; procedure, shortened: as §2
[33] = test system: Rattus norvegicus; assay: Compound was tested for anticonvulsant activity after Oral Administration into Rats by using MES screen test after 1h,dose 12.5 mg/kg; No activity was demonstarted; type: functional, organism-based; parameters: dose 12.5 mg/kg; procedure, shortened: as §2
[34] = test system: Rattus norvegicus; assay: Compound was tested for anticonvulsant activity after Oral Administration into Rats by using MES screen test after 0.25h,dose 50 mg/kg; No activity was demonstarted; type: functional, organism-based; parameters: dose 50 mg/kg; procedure, shortened: as §2
[35] = test system: Rattus norvegicus; assay: Compound was tested for anticonvulsant activity after Oral Administration into Rats by using MES screen test after 0.25h,dose 30 mg/kg; number of rats out of four which were protected; type: functional; procedure, shortened: as §2

SMILES	Activity [2]	Activity [4]	Activity [5]	Dose [6] [mg/kg]	Activity [7]	ED50 [8] [mg/kg]	Dose [9] [mg/kg]	Activity [10]	ED50 [11] [mg/kg]	ED50 [13] [mg/kg]	Activity [14]	Dose [15] [mg/kg]	Activity [17]	Activity [18]	Dose [23] [mg/kg]	Dose [24] [mg/kg]	also measured
Cc1ccc(Oc2ccc(/C=N/NC(N)=O)cc2)cc1	3	4	4	100	4	3.43	30	4	88.6	14.7							TD50 at 2 h [1]: 204 mg/kg; selectivity ratio [3]: 2.3; TD50 [12]: > 500 mg/kg
NC(=O)N/N=C\c1ccc(Oc2cccc(F)c2F)cc1				100			100		> 350	45.8	4	300	4	No activity			TD50 at 2 h [1]: 293 mg/kg; ED50 [16]: 6.15 mg/kg; Activity [19]: 4; Activity [20]: 3
NC(=O)N/N=C/c1ccc(Oc2ccc(F)cc2)cc1	2	4	4	100	4		30	4	> 54	12.9							logP [21]: 1.91; TD50 [12]: > 500 mg/kg; TD50 at 1 h [22]: 108 mg/kg
NC(=O)N/N=C/c1ccc(Oc2ccc(F)cc2Cl)cc1	4	4	4	30	4		30	4	> 68	13.1					300	100	TD50 at 1 h [22]: 62.5 mg/kg
Cc1cc(C)cc(Oc2ccc(/C=N/NC(N)=O)cc2)c1				300			30				2	300		No activity			Activity [25]: No activity; Activity [19]: 3; Activity [20]: 4
CC/C(=N/NC(N)=O)c1ccc(Sc2ccccc2)cc1				30		18.6	30					100			100	100	Activity [26]: No activity; Activity [27]: 3; Activity [28]: 4; Dose [29]: 100 mg/kg; Activity [30]: 4; Activity [31]: 3
N=C(N)N/N=C/c1ccc(Oc2ccc(F)cc2)cc1				30			300				1	30	2	No activity	100	100	Activity [32]: No activity; Activity [33]: No activity
NC(=O)N/N=C/c1ccc(Oc2ccccc2)cc1		4	3	300	4		100	4									logP [21]: 2.66; Activity [34]: No activity
CCCCc1ccc(Oc2ccc(/C=N/NC(N)=O)cc2)cc1				100			300				1		2	No activity	300		Activity [32]: No activity; Activity [33]: No activity
C/C(=N/NC(N)=O)c1ccccc1Oc1ccc(F)cc1						43.4											Activity [27]: 1; Activity [28]: 3; Activity [35]: 1; Activity [30]: 2; Activity [31]: 3
